From ChEMBL document CHEMBL1141510, “Synthesis and antioxidant activities of 3,5-dialkoxy-4-hydroxycinnamamides” (Bioorg Med Chem Lett, 2008)

Tests used:
Brain = test: Inhibition of lipid peroxidation in Sprague-Dawley rat brain after 30 mins by TBARS assay; format: functional, tissue-based; details: 0.5 h
How it was run: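 Brain from male Sprague–Dawley rats (about 10 weeks old) homogenized in ice-cold 10 mM Tris–HCl, pH 7.4, and spun 10 min at 1000g; the supernatant was used. TBARS read at 532 nm against a 1,1,3,3-tetraethoxypropane external standard.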

[1] = test system: Radical scavenging activity; test: Antioxidant activity assessed as DPPH radical scavenging activity at 300 uM; format: functional
[2] = test system: Radical scavenging activity; test: Antioxidant activity assessed as DPPH radical scavenging activity; format: functional
How it was run: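 Sample in ethanol added 1:9 to 0.15 mM DPPH radical in ethanol. Test compound solutions ranged 3–1000 µg/ml. Ethanol alone served as control. Reaction ran 10 min at 25 °C, then absorbance was read at 517 nm. Scavenging expressed as percent loss relative to control absorbance. EC50 taken as the concentration giving 50% loss of DPPH radical.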

[3] = Antioxidant activity assessed as ABTS radical scavenging activity at 150 uM; format: functional
[4] = Antioxidant activity assessed as ABTS radical scavenging activity; format: functional

**Q.** For CCC(CC)Oc1cc(/C=C/C(=O)NCCc2cc(C(C)(C)C)c(O)c(C(C)(C)C)c2)cc(OC(CC)CC)c1O, which IC50 (Brain) is on record?
**A.** Its IC50 is 0.44 µM.

**Q.** And the Activity [1]?
**A.** Its Activity is 55%.

**Q.** For CCCCCCOc1cc(/C=C/C(=O)O)cc(OCCCCCC)c1O, which IC50 (Brain) is on record?
**A.** Its IC50 is 2.24 µM.

**Q.** With CCCC(C)Oc1cc(/C=C/C(=O)NCc2cc(C(C)(C)C)c(O)c(C(C)(C)C)c2)cc(OC(C)CCC)c1O (centres undefined) as the compound, how does the IC50 (Brain) read?
**A.** Its IC50 is 0.57 µM.

**Q.** What about the IC50 [2] of the same compound?
**A.** Its IC50 is 66.6 µM.

**Q.** And the Activity [3]?
**A.** Its Activity is 47%.

**Q.** With CCCOc1cc(/C=C/C(=O)NCCc2cc(C(C)(C)C)c(O)c(C(C)(C)C)c2)cc(OCCC)c1O as the compound, how does the IC50 (Brain) read?
**A.** The IC50 was 0.26 µM.

**Q.** And the IC50 [2]?
**A.** The IC50 was 114 µM.

**Q.** What about the Activity [3] of the same compound?
**A.** The Activity was 37%.

**Q.** For CCCC(C)Oc1cc(/C=C/C(=O)NCCCc2ccc(C)c(C)c2)cc(OC(C)CCC)c1O (centres undefined), which IC50 (Brain) is on record?
**A.** The IC50 was 1.33 µM.

**Q.** What about the IC50 [4] of the same compound?
**A.** Its IC50 is 26.3 µM.

**Q.** And the IC50 [2]?
**A.** Its IC50 is 68.4 µM.

**Q.** Which IC50 (Brain) does the source give for CCCC(C)Oc1cc(/C=C/C(=O)O)cc(OC(C)CCC)c1O (centres undefined) here?
**A.** Its IC50 is 4.84 µM.

**Q.** What does the source list for CCCCCCOc1cc(/C=C/C(=O)NCCCc2ccc(C)c(C)c2)cc(OCCCCCC)c1O?
**A.** IC50 (Brain): 0.29 µM; IC50 [4]: 28.5 µM; IC50 [2]: 77.7 µM

**Q.** Which IC50 (Brain) does the source give for CCCCOc1cc(/C=C/C(=O)O)cc(OCCCC)c1O here?
**A.** The IC50 was 3.68 µM.

**Q.** Which IC50 (Brain) does the source give for COc1cc(CNC(=O)CCCc2ccc(C)c(C)c2)ccc1O here?
**A.** Its IC50 is 57.2 µM.

**Q.** Which results are given for COc1cc(/C=C/C(=O)NCc2cc(C(C)(C)C)c(O)c(C(C)(C)C)c2)cc(OC)c1O?
**A.** IC50 (Brain): 1.46 µM; IC50 [4]: 11.3 µM; IC50 [2]: 80.3 µM

**Q.** With CCCOc1cc(/C=C/C(=O)NCc2cc(C(C)(C)C)c(O)c(C(C)(C)C)c2)cc(OCCC)c1O as the compound, how does the IC50 (Brain) read?
**A.** Its IC50 is 0.27 µM.

**Q.** And the IC50 [2]?
**A.** The IC50 was 73 µM.

**Q.** What about the Activity [3] of the same compound?
**A.** The Activity was 24%.

**Q.** For CCC(CC)Oc1cc(/C=C/C(=O)O)cc(OC(CC)CC)c1O, which IC50 (Brain) is on record?
**A.** Its IC50 is 2.21 µM.

**Q.** For COc1cc(/C=C/C(=O)NCCc2cc(C(C)(C)C)c(O)c(C(C)(C)C)c2)cc(OC)c1O, which IC50 (Brain) is on record?
**A.** Its IC50 is 0.69 µM.

**Q.** What about the IC50 [4] of the same compound?
**A.** The IC50 was 15.6 µM.

**Q.** And the IC50 [2]?
**A.** Its IC50 is 69 µM.

**Q.** For CCC(CC)Oc1cc(/C=C/C(=O)NCc2cc(C(C)(C)C)c(O)c(C(C)(C)C)c2)cc(OC(CC)CC)c1O, which IC50 (Brain) is on record?
**A.** The IC50 was 0.82 µM.

**Q.** And the IC50 [2]?
**A.** Its IC50 is 67.7 µM.

**Q.** What about the Activity [3] of the same compound?
**A.** The Activity was 44%.

**Q.** For CCCCCCOc1cc(/C=C/C(=O)NCc2cc(C(C)(C)C)c(O)c(C(C)(C)C)c2)cc(OCCCCCC)c1O, which IC50 (Brain) is on record?
**A.** The IC50 was 3.52 µM.

**Q.** And the IC50 [4]?
**A.** The IC50 was 23.2 µM.

**Q.** And the Activity [1]?
**A.** The Activity was 75%.

**Q.** With CCCCOc1cc(/C=C/C(=O)NCCc2cc(C(C)(C)C)c(O)c(C(C)(C)C)c2)cc(OCCCC)c1O as the compound, how does the IC50 (Brain) read?
**A.** Its IC50 is 0.41 µM.

**Q.** With CCCCCCOc1cc(/C=C/C(=O)NCCc2cc(C(C)(C)C)c(O)c(C(C)(C)C)c2)cc(OCCCCCC)c1O as the compound, how does the IC50 (Brain) read?
**A.** The IC50 was 2.74 µM.

**Q.** What about the IC50 [4] of the same compound?
**A.** The IC50 was 27.4 µM.

**Q.** And the IC50 [2]?
**A.** The IC50 was 75.6 µM.

**Q.** Which results are given for CCCCOc1cc(/C=C/C(=O)NCc2cc(C(C)(C)C)c(O)c(C(C)(C)C)c2)cc(OCCCC)c1O?
**A.** IC50 (Brain): 0.42 µM; IC50 [2]: 177 µM; Activity [3]: 57%

**Q.** Which IC50 (Brain) does the source give for CCC(CC)Oc1cc(/C=C/C(=O)NCCCc2ccc(C)c(C)c2)cc(OC(CC)CC)c1O here?
**A.** The IC50 was 1.73 µM.

**Q.** What about the IC50 [2] of the same compound?
**A.** Its IC50 is 84.4 µM.

**Q.** And the Activity [3]?
**A.** The Activity was 49%.

**Q.** For COc1cc(/C=C/C(=O)O)cc(OC)c1O [SINAPINATE], which IC50 (Brain) is on record?
**A.** Its IC50 is 4.77 µM.

**Q.** For CCCC(C)Oc1cc(/C=C/C(=O)NCCc2cc(C(C)(C)C)c(O)c(C(C)(C)C)c2)cc(OC(C)CCC)c1O (centres undefined), which IC50 (Brain) is on record?
**A.** Its IC50 is 0.36 µM.

**Q.** And the IC50 [2]?
**A.** The IC50 was 85.1 µM.

**Q.** And the Activity [3]?
**A.** Its Activity is 64%.

**Q.** With COc1cc(CC(=O)NCCCc2ccc(C)c(C)c2)ccc1O as the compound, how does the IC50 (Brain) read?
**A.** Its IC50 is 25.9 µM.
